# Assay results: article PMC7336334 (ACS chemical biology, 2020)
# Legend:
# recombinant GRP94 = assay type: binding; conditions: at 50 μM
# PRMTs = assay: PRMT inhibition; assay type: biochemical; conditions: Supporting Information Graph SI-1
# recombinant HSP90α = assay type: binding; conditions: at 50 μM
# DNMT = DNMT inhibition; assay type: biochemical; conditions: Supporting Information Graph SI-1
# KHMTs = assay: KHMT inhibition; assay type: biochemical; conditions: Supporting Information Graph SI-1
# MCF-7 cells = assay: In situ probe labeling with in-gel TAMRA fluorescence, MCF-7; assay type: cell-based, human; conditions: 100 μM competitor, 10 μM probe 4, UV irradiation
# Method in brief: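 MCF-7 cells (RPMI 1640, 10% FCS) at 80–90% confluence were washed and put in serum-free medium. They got 10 μM probe for 1 h at 37 °C, with 100 μM competitor, then 1 h of 365 nm UV. Lysis in RIPA plus protease inhibitors. SDS-PAGE, fluorescence scan, SYPRO Ruby loading control.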
# [1] = test system: K-562, KG-1, MOLM-13, and WM-266–4 cells; assay: In situ probe labeling with in-gel TAMRA fluorescence, other cancer cell lines; assay type: cell-based, human; conditions: K-562, KG-1, MOLM-13, WM-266–4 cells, 1 h treatment with 10 μM probe, triplicate
# Method in brief: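 Cell media: K-562 in RPMI 1640 with 10% FCS, KG-1 and MOLM-13 with 20% FCS, WM-266–4 in EMEM with 10% FCS. Cells were treated in serum-free medium, in triplicate, with 10 μM probe, control probe or 1% DMSO for 1 h at 37 °C. UV at 365 nm for 1 h, then RIPA lysis. Click with TAMRA-biotin-azide/CuSO4/TCEP/TBTA, SDS-PAGE, in-gel fluorescence, SYPRO Ruby loading control.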
binding to GRP94 (recombinant GRP94),binding to HSP90α (recombinant HSP90α),SMILES,activity against PRMTs (PRMTs),activity against DNMT (DNMT),activity against KHMTs (KHMTs),labeling of probe 4 after competition (MCF-7 cells),labeling of band at 100 kDa / fluorescent labeling [1]
minor binding,no significant binding,Nc1nc(=O)n(COCc2ccccc2)cc1C(=O)NCC[C@H]1O[C@@H](n2cnc3c(N)ncnc32)[C@H](O)[C@@H]1O [Compound 2],inactive,inactive,inactive,completely abolished,
minor binding,no significant binding,"COCn1cc(C(=O)NCC[C@H]2O[C@@H](n3cnc4c(N)ncnc43)[C@H](O)[C@@H]2O)c(N)nc1=O [Compound 1, 1-(Methoxymethyl)-N-((5′-deoxyadenosin-5′-yl)methyl)cytosine-5-carboxamide]",inactive,inactive,inactive,completely abolished,
,,"C#CCCCC(=O)Nc1ccc(C(=O)c2ccc(NC(=O)CCCCNC(=O)OC(C)(C)C)cc2)cc1 [Compound 5, N-(4-(4-(5-(Boc-amino)pentanamido)benzoyl)phenyl)hex-5-ynamide]",,,,,absence of fluorescent labeling
